From ChEMBL document CHEMBL3085624, “Design, synthesis, and biological evaluation of novel investigational nonapeptide KISS1R agonists with testosterone-suppressive activity” (J Med Chem, 2013)
Non-standard residues stand in square brackets, D forms with d. Residues, ends and D or L forms follow the SMILES beside them. 2Nal = N[C@@H](Cc1ccc2ccccc2c1)C(=O)O; Arg(Me) = CNC(=N)NCCC[C@H](N)C(=O)O; azaGly = NNC(=O)O

molecular target: KiSS-1 receptor (Homo sapiens, UniProt Q969F8); assay: Agonist activity at recombinant human KISS1R expressed in CHO cells assessed as intracellular calcium mobilization incubated for 30 mins at 37 degC and 30 mins at room temperature by Fluo-4 NW staining-based FLIPR assay relative to Metastin (45 to 54); format: functional, cell-based
Outline: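 CHO cells stably expressing human KISS1R seeded at 15,000 cells/well, cultured 24 h, then loaded with Fluo-4 Direct in HBSS with 4 mM probenecid and 0.1% BSA (30 min 37 °C, 30 min room temperature). Compounds from 10 µM DMSO stocks diluted in sample buffer and added. Fluorescence read for 2 min at 2 s intervals. Peak counts give agonist activity. EC50 expressed as ratio to metastin(45-54).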

Sequence of KiSS-1 receptor (Q969F8 whole entry): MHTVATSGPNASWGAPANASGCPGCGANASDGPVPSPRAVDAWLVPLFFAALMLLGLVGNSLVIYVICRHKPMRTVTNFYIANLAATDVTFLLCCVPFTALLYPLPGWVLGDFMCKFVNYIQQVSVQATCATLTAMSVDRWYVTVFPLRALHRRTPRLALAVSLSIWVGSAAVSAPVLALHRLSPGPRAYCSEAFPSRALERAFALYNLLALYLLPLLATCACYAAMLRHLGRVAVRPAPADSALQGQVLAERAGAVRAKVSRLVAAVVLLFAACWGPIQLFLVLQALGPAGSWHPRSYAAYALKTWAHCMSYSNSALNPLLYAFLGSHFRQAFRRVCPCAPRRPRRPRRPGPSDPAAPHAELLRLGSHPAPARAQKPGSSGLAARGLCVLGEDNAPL

**Q.** For `CNC(=N)NCCC[C@H](NC(=O)[C@H](CC(C)C)NC(=O)NNC(=O)[C@H](Cc1ccccc1)NC(=O)[C@H](CO)NC(=O)[C@H](CC(N)=O)NC(=O)[C@@H](Cc1c[nH]c2ccccc12)NC(=O)[C@H](CC(N)=O)NC(=O)[C@H](N)Cc1ccc(O)cc1)C(=O)N[C@@H](Cc1ccccc1)C(N)=O`, which fold change (FC) is on record?
**A.** The fold change (FC) was 3.7.

**Q.** For `CNC(=N)NCCC[C@H](NC(=O)[C@H](CC(C)C)NC(=O)NNC(=O)[C@H](Cc1ccccc1)NC(=O)[C@H](CO)NC(=O)[C@H](CC(N)=O)NC(=O)[C@H](Cc1ccncc1)NC(=O)[C@@H](CC(N)=O)NC(=O)[C@H](N)Cc1ccc(O)cc1)C(=O)N[C@@H](Cc1ccccc1)C(N)=O`, which fold change (FC) is on record?
**A.** The fold change (FC) was 1.7.

**Q.** `CNC(=N)NCCC[C@H](NC(=O)[C@H](CC(C)C)NC(=O)NNC(=O)[C@H](Cc1ccccc1)NC(=O)[C@H](CO)NC(=O)[C@H](CC(N)=O)NC(=O)[C@@H](NC(=O)[C@@H](CC(N)=O)NC(=O)[C@H](N)Cc1ccc(O)cc1)[C@@H](C)O)C(=O)N[C@@H](Cc1ccccc1)C(N)=O` was tested. Which fold change (FC) did it give?
**A.** The fold change (FC) was 7.3.

**Q.** `CNC(=N)NCCC[C@H](NC(=O)[C@H](CC(C)C)NC(=O)NNC(=O)[C@H](Cc1ccccc1)NC(=O)[C@H](CO)NC(=O)[C@H](CC(N)=O)NC(=O)[C@H](Cc1c[nH]c2ccccc12)NC(=O)[C@H](CC(N)=O)NC(=O)[C@H](N)Cc1ccc(O)cc1)C(=O)N[C@@H](Cc1ccccc1)C(N)=O` was tested. Which fold change (FC) did it give?
**A.** The fold change (FC) was 2.8.

**Q.** How did the fold change (FC) turn out when `CNC(=N)NCCC[C@H](NC(=O)[C@H](CC(C)C)NC(=O)NNC(=O)[C@H](Cc1ccccc1)NC(=O)[C@H](CO)NC(=O)[C@H](CC(N)=O)NC(=O)[C@H](Cc1c[nH]c2ccccc12)NC(=O)[C@@H](CO)NC(=O)[C@H](N)Cc1ccc(O)cc1)C(=O)N[C@@H](Cc1ccccc1)C(N)=O` was run?
**A.** The fold change (FC) was 3.7.

**Q.** Which fold change (FC) does the source give for `CNC(=N)NCCC[C@H](NC(=O)[C@H](CC(C)C)NC(=O)NNC(=O)[C@H](Cc1ccccc1)NC(=O)[C@H](CO)NC(=O)[C@H](CC(N)=O)NC(=O)[C@@H](Cc1ccncc1)NC(=O)[C@H](CC(N)=O)NC(=O)[C@H](N)Cc1ccc(O)cc1)C(=O)N[C@@H](Cc1ccccc1)C(N)=O` here?
**A.** The fold change (FC) was 3.6.

**Q.** `CNC(=N)NCCC[C@H](NC(=O)[C@H](CC(C)C)NC(=O)NNC(=O)[C@H](Cc1ccccc1)NC(=O)[C@H](CO)NC(=O)[C@H](CC(N)=O)NC(=O)[C@H](Cc1ccc2ccccc2c1)NC(=O)[C@H](N)Cc1ccc(O)cc1)C(=O)N[C@@H](Cc1ccccc1)C(N)=O` (H-[dY][2Nal]NSF[azaGly]L[Arg(Me)]F-NH2) was tested. Which fold change (FC) did it give?
**A.** The fold change (FC) was 6.4.

**Q.** Which fold change (FC) does the source give for `CNC(=N)NCCC[C@H](NC(=O)[C@H](CC(C)C)NC(=O)NNC(=O)[C@H](Cc1ccccc1)NC(=O)[C@H](CO)NC(=O)[C@H](CC(N)=O)NC(=O)[C@H](Cc1ccncc1)NC(=O)[C@H](CC(N)=O)NC(=O)[C@H](N)Cc1ccc(O)cc1)C(=O)N[C@@H](Cc1ccccc1)C(N)=O` here?
**A.** The fold change (FC) was 5.

**Q.** With `CNC(=N)NCCC[C@H](NC(=O)[C@H](CC(C)C)NC(=O)NNC(=O)[C@H](Cc1ccccc1)NC(=O)[C@H](CO)NC(=O)[C@H](CC(N)=O)NC(=O)[C@H](Cc1ccccc1)NC(=O)[C@H](N)Cc1ccc(O)cc1)C(=O)N[C@@H](Cc1ccccc1)C(N)=O` as the compound, how does the fold change (FC) read?
**A.** Its fold change (FC) is 7.7.

**Q.** With `CNC(=N)NCCC[C@H](NC(=O)[C@H](CC(C)C)NC(=O)NNC(=O)[C@H](Cc1ccccc1)NC(=O)[C@H](CO)NC(=O)[C@H](CC(N)=O)NC(=O)[C@H](Cc1c[nH]c2ccccc12)NC(=O)[C@H](N)Cc1cccnc1)C(=O)N[C@@H](Cc1ccccc1)C(N)=O` as the compound, how does the fold change (FC) read?
**A.** The fold change (FC) was 8.7.

**Q.** Which fold change (FC) does the source give for `CNC(=N)NCCC[C@H](NC(=O)[C@H](CC(C)C)NC(=O)NNC(=O)[C@H](Cc1ccccc1)NC(=O)[C@H](CO)NC(=O)[C@H](CC(N)=O)NC(=O)[C@H](CO)NC(=O)[C@H](N)Cc1ccc(O)cc1)C(=O)N[C@@H](Cc1ccccc1)C(N)=O` (H-[dY]SNSF[azaGly]L[Arg(Me)]F-NH2) here?
**A.** Its fold change (FC) is 61.

**Q.** Which fold change (FC) does the source give for `CNC(=N)NCCC[C@H](NC(=O)[C@H](CC(C)C)NC(=O)NNC(=O)[C@H](Cc1ccccc1)NC(=O)[C@H](CO)NC(=O)[C@H](CC(N)=O)NC(=O)[C@@H](Cc1c[nH]c2ccccc12)NC(=O)[C@@H](CC(N)=O)NC(=O)[C@H](N)Cc1ccc(O)cc1)C(=O)N[C@@H](Cc1ccccc1)C(N)=O` here?
**A.** Its fold change (FC) is 8.6.
